Source: the M2OR odorant receptor database

Key:
Conditions in all cases: stereoisomer not certain
OR1A2 A108G K109N S155N = tested on: OR1A2 A108G K109N S155N
Outline: (§1)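 Assay methods differ from source to source, frequently being transient luciferase assays in mammalian cell lines. For each receptor–molecule pair, the label responsive (active) applies when the original authors judged the measured signal statistically different from baseline, and non-responsive (inactive) applies otherwise.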

[1] = tested on: OR1A2 A108G K109N T154A S155N
Outline: as §1

OR1A2 A108G K109N T154A = tested on: OR1A2 A108G K109N T154A
Outline: as §1

OR1A2 A108G K109N = tested on: OR1A2 A108G K109N
Outline: as §1

OR1A2 A108G T154A S155N = tested on: OR1A2 A108G T154A S155N
Outline: as §1

OR1A2 A108G = tested on: OR1A2 A108G
Sequence of OR1A2 A108G (as listed by the source, stated change not applied): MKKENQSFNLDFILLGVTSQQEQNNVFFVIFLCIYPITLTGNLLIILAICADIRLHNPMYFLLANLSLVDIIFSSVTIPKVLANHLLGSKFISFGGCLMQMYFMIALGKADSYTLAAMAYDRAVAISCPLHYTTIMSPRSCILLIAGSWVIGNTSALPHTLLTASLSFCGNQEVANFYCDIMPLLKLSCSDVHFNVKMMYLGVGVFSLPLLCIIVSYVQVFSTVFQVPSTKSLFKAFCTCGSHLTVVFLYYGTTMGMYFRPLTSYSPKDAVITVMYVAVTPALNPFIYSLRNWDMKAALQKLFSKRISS
Outline: as §1

OR1A2 K109N T154A S155N = tested on: OR1A2 K109N T154A S155N
Outline: as §1

OR1A2 K109N = tested on: OR1A2 K109N
Sequence of OR1A2 K109N (as listed by the source, stated change not applied): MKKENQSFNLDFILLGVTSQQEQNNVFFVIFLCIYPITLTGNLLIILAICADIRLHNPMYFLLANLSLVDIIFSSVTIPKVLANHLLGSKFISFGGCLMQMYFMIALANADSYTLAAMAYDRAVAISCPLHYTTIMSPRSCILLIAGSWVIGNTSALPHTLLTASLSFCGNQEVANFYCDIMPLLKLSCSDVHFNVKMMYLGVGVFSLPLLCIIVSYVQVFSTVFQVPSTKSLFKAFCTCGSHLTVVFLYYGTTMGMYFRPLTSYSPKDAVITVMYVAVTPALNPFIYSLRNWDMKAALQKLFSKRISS
Outline: as §1

OR1A2 S155N = tested on: OR1A2 S155N
Sequence of OR1A2 S155N (as listed by the source, stated change not applied): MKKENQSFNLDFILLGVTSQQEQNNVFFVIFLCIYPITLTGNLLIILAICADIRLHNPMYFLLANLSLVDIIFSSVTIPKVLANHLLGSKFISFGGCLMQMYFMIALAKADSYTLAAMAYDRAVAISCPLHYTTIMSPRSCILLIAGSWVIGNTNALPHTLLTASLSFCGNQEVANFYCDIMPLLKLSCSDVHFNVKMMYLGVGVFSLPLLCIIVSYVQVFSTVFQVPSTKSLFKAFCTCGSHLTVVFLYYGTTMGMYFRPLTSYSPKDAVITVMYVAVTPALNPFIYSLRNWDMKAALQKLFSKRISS
Outline: as §1

OR1A2 T154A S155N = tested on: OR1A2 T154A S155N
Outline: as §1

OR1A2 T154A = tested on: OR1A2 T154A
Sequence of OR1A2 T154A (as listed by the source, stated change not applied): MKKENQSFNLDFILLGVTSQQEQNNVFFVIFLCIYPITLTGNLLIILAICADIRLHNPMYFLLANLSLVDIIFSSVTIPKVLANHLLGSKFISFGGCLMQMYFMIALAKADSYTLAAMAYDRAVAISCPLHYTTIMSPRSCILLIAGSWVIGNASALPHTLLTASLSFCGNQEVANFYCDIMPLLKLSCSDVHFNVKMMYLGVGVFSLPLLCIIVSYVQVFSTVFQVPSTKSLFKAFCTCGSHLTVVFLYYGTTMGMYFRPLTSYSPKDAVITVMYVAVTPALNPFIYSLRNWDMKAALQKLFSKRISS
Outline: as §1

OR1A2 T254V = tested on: OR1A2 T254V
Sequence of OR1A2 T254V (as listed by the source, stated change not applied): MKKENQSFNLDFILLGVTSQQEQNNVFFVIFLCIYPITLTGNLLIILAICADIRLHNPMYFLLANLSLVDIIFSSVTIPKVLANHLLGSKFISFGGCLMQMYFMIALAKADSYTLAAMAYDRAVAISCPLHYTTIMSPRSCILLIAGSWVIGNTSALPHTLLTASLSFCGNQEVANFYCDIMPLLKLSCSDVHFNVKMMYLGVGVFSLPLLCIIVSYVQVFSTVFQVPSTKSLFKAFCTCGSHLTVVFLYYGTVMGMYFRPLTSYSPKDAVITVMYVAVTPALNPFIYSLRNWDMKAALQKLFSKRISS
Outline: as §1

OR1A2 V205I = tested on: OR1A2 V205I
Sequence of OR1A2 V205I (as listed by the source, stated change not applied): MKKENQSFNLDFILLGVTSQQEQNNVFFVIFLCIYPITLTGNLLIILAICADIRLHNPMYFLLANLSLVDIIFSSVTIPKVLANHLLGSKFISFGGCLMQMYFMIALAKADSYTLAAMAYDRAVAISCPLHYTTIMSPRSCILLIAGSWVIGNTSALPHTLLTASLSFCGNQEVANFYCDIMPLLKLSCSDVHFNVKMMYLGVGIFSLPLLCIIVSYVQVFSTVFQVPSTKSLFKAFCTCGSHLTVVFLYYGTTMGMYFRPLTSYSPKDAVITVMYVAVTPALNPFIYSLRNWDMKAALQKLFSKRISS
Outline: as §1

OR1A2 V277T = tested on: OR1A2 V277T
Sequence of OR1A2 V277T (as listed by the source, stated change not applied): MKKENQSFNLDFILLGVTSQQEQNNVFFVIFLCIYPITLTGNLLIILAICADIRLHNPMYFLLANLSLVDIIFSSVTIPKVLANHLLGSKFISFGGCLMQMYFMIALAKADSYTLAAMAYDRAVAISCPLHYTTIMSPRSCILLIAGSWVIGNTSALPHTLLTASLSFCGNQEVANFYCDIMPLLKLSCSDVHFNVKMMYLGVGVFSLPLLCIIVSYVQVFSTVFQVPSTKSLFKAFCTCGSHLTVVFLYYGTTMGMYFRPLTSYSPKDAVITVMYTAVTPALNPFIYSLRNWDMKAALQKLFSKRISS
Outline: as §1

OR1D2 = tested on: OR1D2
Sequence of OR1D2 (as listed by the source): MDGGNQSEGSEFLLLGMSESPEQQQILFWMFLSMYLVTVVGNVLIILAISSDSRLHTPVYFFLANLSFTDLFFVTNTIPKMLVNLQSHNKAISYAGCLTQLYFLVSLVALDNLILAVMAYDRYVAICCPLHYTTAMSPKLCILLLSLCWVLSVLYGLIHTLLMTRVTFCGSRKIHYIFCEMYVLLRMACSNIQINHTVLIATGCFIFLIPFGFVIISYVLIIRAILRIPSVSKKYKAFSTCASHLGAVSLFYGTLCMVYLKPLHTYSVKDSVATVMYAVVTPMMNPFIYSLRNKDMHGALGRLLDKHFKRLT
Outline: as §1

| SMILES | odorant receptor agonist call (OR1A2 A108G K109N S155N) | odorant receptor agonist call [1] | odorant receptor agonist call (OR1A2 A108G K109N T154A) | odorant receptor agonist call (OR1A2 A108G K109N) | odorant receptor agonist call (OR1A2 A108G T154A S155N) | odorant receptor agonist call (OR1A2 A108G) | odorant receptor agonist call (OR1A2 K109N T154A S155N) | odorant receptor agonist call (OR1A2 K109N) | odorant receptor agonist call (OR1A2 S155N) | odorant receptor agonist call (OR1A2 T154A S155N) | odorant receptor agonist call (OR1A2 T154A) | odorant receptor agonist call (OR1A2 T254V) | odorant receptor agonist call (OR1A2 V205I) | odorant receptor agonist call (OR1A2 V277T) | odorant receptor agonist call (OR1D2) |
| --- | --- | --- | --- | --- | --- | --- | --- | --- | --- | --- | --- | --- | --- | --- | --- |
| CC(C)=CCCC(C)CCO (stereo not given) | active | active | active | active | active | active | active | active | inactive | inactive | inactive | inactive | inactive | inactive |  |
| CC(C=O)Cc1ccc(C(C)(C)C)cc1 (stereo not given) |  |  |  |  |  |  |  |  |  |  |  |  |  |  | inactive |
